Experimental data reported in ChEMBL document CHEMBL4673184, “Synthesis and biological evaluation of S-lipidated lipopeptides of a connexin 43 channel inhibitory peptide” (RSC Med Chem, 2020).
Activity calls are given as the source filed them. No cut-off for these calls is given here. Where a SMILES comes first, the peptide text is derived from it. The star is where a group is joined. CH2CH2OBz(4-tBu) = CC(C)(C)c1ccc(C(=O)OCC*)cc1; Ethyl(2-decanoyloxy) = CCCCCCCCCC(=O)OCC*

Experiments:
[1] = Stability in rat plasma assessed as half life at 150 ug/l measured up to 60 mins by HPLC analysis; type: ADME, cell-free
How it was run: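 Peptide from a 20 mg/L water stock incubated in 25% rat serum (v/v) in PBS pH 7.4 at a final 150 μg/L, 37 °C. Samples taken at 0-60 min and quenched with MeCN plus 15% TCA, held overnight at 4 °C, then centrifuged. Remaining peptide measured by C18 RP-HPLC peak area at 210 nm relative to t=0. Run in triplicate.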

[2] = biological target: Gap junction alpha-1 protein (Homo sapiens) (UniProt P17302); experiment: Inhibition of Cx43 in hypoxic-acidic ion-shifted ringers solution-induced human cerebral microvascular endothelial cell model of ischaemic injury assessed as ATP release at 10 uM measured after 2 hrs by luciferin-luciferase based luminescence assay relative to control; set-up: scale not given: the % may be the effect or the level left
How it was run: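 hCMVEC (passages 8-17) seeded at 2 x 10^6/well on collagen-I (1 µg/cm²) and grown 48 h to a confluent monolayer. Washed in NR, then exposed 2 h in HAIR (pH 6.6, N₂-bubbled, low Ca²⁺, K-gluconate/NMDG) containing peptide at 10 µM. Supernatant diluted 1:10 in firefly luciferase mix and read at 560 nm against an ATP standard (0-50 nM). Expressed as % of HAIR-only, mean of n=3.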

Gap junction alpha-1 protein (Homo sapiens), sequence (P17302 whole entry): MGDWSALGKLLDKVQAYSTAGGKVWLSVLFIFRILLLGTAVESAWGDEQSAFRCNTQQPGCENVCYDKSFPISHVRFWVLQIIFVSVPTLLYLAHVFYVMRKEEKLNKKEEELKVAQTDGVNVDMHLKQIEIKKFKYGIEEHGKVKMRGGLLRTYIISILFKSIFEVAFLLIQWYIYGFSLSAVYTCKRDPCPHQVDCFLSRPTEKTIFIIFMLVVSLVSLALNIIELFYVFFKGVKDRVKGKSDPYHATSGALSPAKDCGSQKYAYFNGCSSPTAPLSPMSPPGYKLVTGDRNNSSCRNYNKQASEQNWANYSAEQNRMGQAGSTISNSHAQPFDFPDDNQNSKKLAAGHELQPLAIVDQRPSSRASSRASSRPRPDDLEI

Compound | half-life at 150 ug/l [1] [min] | Activity [2]
CC(C)C[C@H](NC(=O)[C@H](Cc1ccccc1)NC(=O)[C@H](CS)NC(=O)[C@H](CC(=O)O)NC(=O)[C@@H](N)C(C)C)C(=O)N[C@@H](CO)C(=O)N[C@@H](CCCNC(=N)N)C(=O)N1CCC[C@H]1C(=O)N[C@H](C(=O)N[C@@H](CCC(=O)O)C(=O)N[C@@H](CCCCN)C(=O)N[C@H](C(=O)O)[C@@H](C)O)[C@@H](C)O (H-VDCFLSRPTEKT-OH) | 5 | 53.8%
CCCCCCCCCC(=O)OCCSC[C@H](NC(=O)[C@@H]1CCCN1C(=O)[C@H](CCCNC(=N)N)NC(=O)[C@H](CO)NC(=O)[C@H](CC(C)C)NC(=O)[C@H](Cc1ccccc1)NC(=O)[C@H](CS)NC(=O)[C@H](CC(=O)O)NC(=O)[C@@H](N)C(C)C)C(=O)N[C@@H](CCC(=O)O)C(=O)N[C@@H](CCCCN)C(=O)N[C@H](C(=O)O)[C@@H](C)O (H-VDCFLSRPC(Ethyl(2-decanoyloxy))EKT-OH) | – | inactive
CC(C)C[C@H](NC(=O)[C@H](Cc1ccccc1)NC(=O)[C@H](CS)NC(=O)[C@H](CC(=O)O)NC(=O)[C@@H](N)C(C)C)C(=O)N[C@@H](CSCCOC(=O)c1ccc(C(C)(C)C)cc1)C(=O)N[C@@H](CCCNC(=N)N)C(=O)N1CCC[C@H]1C(=O)N[C@H](C(=O)N[C@@H](CCC(=O)O)C(=O)N[C@@H](CCCCN)C(=O)N[C@H](C(=O)O)[C@@H](C)O)[C@@H](C)O (H-VDCFLC(CH2CH2OBz(4-tBu))RPTEKT-OH) | – | inactive
